Reference: publication PMC4021529 (British Journal of Cancer, 2014)
Where “and” joins values, the source holds several entries; their conditions need not be identical. Equal entries are not always repeated. Marks after values point to notes of the source that are not given here.

Assays:
Type in all cases: in vivo, human
[1] = Phase I 3+3 dose escalation: MTD and dose-limiting toxicities; details: for maximum tolerated dose (MTD): Asian patients
How it was run: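 Open-label 3+3 escalation run separately for each schedule. Test compound given as a 2-h IV infusion every 3 weeks: A on day 1 (100, 200, 250, 300 mg, up to 400), B on days 1 and 8 (50, 100, 150, 200 mg, up to 250). MTD was the highest dose with DLT in ≤1 of 6 patients in course 1. Graded by CTCAE v3.0. Up to 18 patients treated at the MTD.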

[2] = Plasma pharmacokinetics; details: for clearance / AUC(0-inf) / MRT / Vd: human, plasma, iv; for AUC0–∞,norm / Cmax,norm / AUC0–168,norm: gMean, dose normalised
[3] = Adverse events
[4] = schedule A, 100 mg (n=3), first 2-h i.v. infusion
[5] = schedule A, 200 mg (n=3), first 2-h i.v. infusion
[6] = schedule A, 250 mg (n=5), first 2-h i.v. infusion
[7] = schedule A, 300 mg (n=16), first 2-h i.v. infusion
[8] = schedule A, 100 mg (n=3), irrespective of relatedness
[9] = schedule A, 250 mg (n=6), irrespective of relatedness
[10] = schedule A, 300 mg (n=17), irrespective of relatedness

CC[C@@H]1C(=O)N(C)c2cnc(Nc3ccc(C(=O)N[C@H]4CC[C@H](N5CCN(CC6CC6)CC5)CC4)cc3OC)nc2N1C(C)C [volasertib]
time of occurrence of DLTs ([1]; both schedules): 8–15 treatment days | patients with DLTs during course 1 ([1]; expansion cohort schedule A, 300 mg): Four patients | patients with DLTs ([1]; expansion cohort schedule B, 150 mg): None | patients with thrombocytopenia (grade 4) as DLT in first course ([1]; schedule A, 300 mg (MTD)): Two patients | patients with a DLT related to neutropenia ([1]; schedule A, 300 mg (MTD), 17 patients): Four patients | DLTs during course 1 ([1]; schedule A, 300 mg (n=6), dose escalation): No DLTs | duration of febrile neutropenia reported as DLT ([1]; schedule A, 300 mg, two patients): 3 days and 4 days | patients with DLTs in first treatment course ([1]; schedule A, 350 mg (n=3)): All three patients | maximum tolerated dose (MTD) ([1]; schedule A: 2-h i.v. infusion day 1 every 3 weeks): 300 mg | DLTs of thrombocytopenia (grade 4) ([1]; schedule B): no DLTs | patients with DLTs in first treatment course ([1]; schedule B, 200 mg (n=3)): two out of three patients | maximum tolerated dose (MTD) ([1]; schedule B: 2-h i.v. infusion days 1 and 8 every 3 weeks): 150 mg | DLTs after intra-individual dose escalation from MTD to a higher dose ([1]; up to 350 mg (schedule A, 3 patients) and 200 mg (schedule B, 1 patient)): No DLTs | apparent terminal half-life (t1/2) ([2]; 2-h i.v. infusion, summary across doses): 135 h | clearance [2]: > 770 mL/min | AUC(0-inf) ([2]; 100 mg): 2140 ng·h/mL | MRT ([2]; 100 mg): 163 h | Vd ([2]; 100 mg): 7600 L | clearance ([2]; 100 mg): 780 mL/min | AUC(0-inf) ([2]; 200 mg): 3280 ng·h/mL | MRT ([2]; 200 mg): 98.2 h | Vd ([2]; 200 mg): 5980 L | clearance ([2]; 200 mg): 1020 mL/min | AUC(0-inf) ([2]; 250 mg): 6140 ng·h/mL | MRT ([2]; 250 mg): 109 h | Vd ([2]; 250 mg): 4440 L | clearance ([2]; 250 mg): 679 mL/min | AUC(0-inf) ([2]; 300 mg): 6260 ng·h/mL | MRT ([2]; 300 mg): 103 h | Vd ([2]; 300 mg): 4920 L | clearance ([2]; 300 mg): 798 mL/min | AUC(0-inf) ([2]; 350 mg): 9790 ng·h/mL | MRT ([2]; 350 mg): 93 h | Vd ([2]; 350 mg): 3320 L | clearance ([2]; 350 mg): 596 mL/min | elimination route ([2]; low exposures of main metabolite, data not shown): primarily eliminated unchanged | AUC0–∞,norm [2, 4]: 21.4 ng·h/mL/mg | Cmax,norm [2, 4]: 1.86 ng/mL/mg | AUC0–∞,norm [2, 5]: 16.4 ng·h/mL/mg | Cmax,norm [2, 5]: 2.70 ng/mL/mg | AUC0–∞,norm [2, 6]: 24.6 ng·h/mL/mg | Cmax,norm [2, 6]: 2.16 ng/mL/mg | AUC0–∞,norm [2, 7]: 20.9 ng·h/mL/mg | Cmax,norm [2, 7]: 1.63 ng/mL/mg | AUC0–∞,norm ([2]; schedule A, 350 mg (n=2), first 2-h i.v. infusion): 28.0 ^a (ng h ml^−1) mg^−1 | Cmax,norm ([2]; schedule A, 350 mg (n=3), first 2-h i.v. infusion): 1.93 ng/mL/mg | AUC0–168,norm ([2]; schedule B, 50 mg (n=3), first 2-h i.v. infusion): 11.8 ^b (ng h ml^−1) mg^−1 | Cmax,norm ([2]; schedule B, 50 mg (n=4), first 2-h i.v. infusion): 2.12 ng/mL/mg | Cmax,norm ([2]; schedule B, 100 mg (n=3), first 2-h i.v. infusion): 2.34 ng/mL/mg | AUC0–168 ([2]; schedule B, 100 mg, first 2-h i.v. infusion, n=2, individual values): 1390 ng·h/mL | AUC0–168,norm ([2]; schedule B, 150 mg (n=14), first 2-h i.v. infusion): 12.6 ^d (ng h ml^−1) mg^−1 | Cmax,norm ([2]; schedule B, 150 mg (n=15), first 2-h i.v. infusion): 1.56 ng/mL/mg | AUC0–168,norm ([2]; schedule B, 200 mg (n=2), first 2-h i.v. infusion): 16.6 ^a (ng h ml^−1) mg^−1 | Cmax,norm ([2]; schedule B, 200 mg (n=3), first 2-h i.v. infusion): 2.05 ng/mL/mg | accumulation ([2]; schedule B, administration on day 1 and day 8): No accumulation | deaths during the study ([3]; all due to underlying cancer, none considered related to volasertib): three deaths | Abdominal pain grade 3, number of patients [3, 8]: 1 n | Anaemia grade 3, number of patients [3, 8]: 1 n | Fatigue grade 3, number of patients [3, 8]: 1 n | Neutropenia grade 3, number of patients [3, 8]: 1 n | Thrombocytopenia grade 3, number of patients [3, 8]: 1 n | Upper GI haemorrhage grade 3, number of patients [3, 8]: 1 n | Anaemia grade 3, number of patients [3, 9]: 3 n | Anaemia grade 4, number of patients [3, 9]: 1 n | Hypokalaemia grade 3, number of patients [3, 9]: 1 n | Ileus grade 3, number of patients [3, 9]: 1 n | Leukopenia grade 4, number of patients [3, 9]: 1 n | Neutropenia grade 4, number of patients [3, 9]: 2 n | Thrombocytopenia grade 3, number of patients [3, 9]: 1 n | Thrombocytopenia grade 4, number of patients [3, 9]: 1 n | Abdominal pain grade 3, number of patients [3, 10]: 2 n | Anaemia grade 3, number of patients [3, 10]: 2 n | Anaemia grade 4, number of patients [3, 10]: 2 n | Fatigue grade 3, number of patients [3, 10]: 1 n | Febrile neutropenia grade 3, number of patients [3, 10]: 1 n | Febrile neutropenia grade 4, number of patients [3, 10]: 1 n | Infection grade 3, number of patients [3, 10]: 1 n | Leukopenia grade 3, number of patients [3, 10]: 7 n | Neutropenia grade 3, number of patients [3, 10]: 5 n | Neutropenia grade 4, number of patients [3, 10]: 5 n | Pain grade 3, number of patients [3, 10]: 1 n | Thrombocytopenia grade 3, number of patients [3, 10]: 7 n
